Source: ChEMBL document CHEMBL5338714, “Design, synthesis and biological evaluation of biphenyl-benzamides as potent FtsZ inhibitors” (Eur J Med Chem, 2022)
In brackets after ≈: the same amount, converted by molar mass.

Experiments:
Staphylococcus aureus [1] = test: Antibacterial activity against Staphylococcus aureus ATCC25923 assessed as bacterial growth inhibition incubated for 18 hrs by CLSI based broth microdilution method; type: functional
In short: (§1)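 CLSI broth microdilution. Log-phase bacteria in Mueller Hinton broth added to 2-fold serial dilutions spanning 128 to 0.25 or 2 to 0.004 µg/mL. Incubated aerobically for 18 h at 37 °C, then OD600 read. MIC is the lowest concentration giving ≥90% growth inhibition; three independent assays.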

Bacillus subtilis [2] = test: Antibacterial activity against Bacillus subtilis ATCC9372 assessed as bacterial growth inhibition incubated for 18 hrs by CLSI based broth microdilution method; type: functional; in short: as §1
Staphylococcus aureus [3] = test: Antibacterial activity against Staphylococcus aureus ATCC29213 assessed as bacterial growth inhibition incubated for 18 hrs by CLSI based broth microdilution method; type: functional; in short: as §1
Bacillus subtilis [4] = test: Antibacterial activity against Bacillus subtilis MG27 assessed as bacterial growth inhibition incubated for 18 hrs by CLSI based broth microdilution method; type: functional; in short: as §1
Bacillus subtilis [5] = test: Antibacterial activity against Bacillus subtilis BS01 assessed as bacterial growth inhibition incubated for 18 hrs by CLSI based broth microdilution method; type: functional; in short: as §1
Bacillus subtilis [6] = test: Antibacterial activity against Bacillus subtilis 618 assessed as bacterial growth inhibition incubated for 18 hrs by CLSI based broth microdilution method; type: functional; in short: as §1
Staphylococcus aureus [7] = test: Induction of resistance in Staphylococcus aureus ATCC29213 assessed as fold increase in MIC at 0.5 times MIC after 18 passages incubated for 24 hrs by resistance development assay; type: functional
In short: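 Serial passage of S. aureus ATCC29213. Initial MIC was found by broth microdilution. Bacteria from the 0.5 × MIC tubes (duplicate) were diluted to about 5 × 10^5 CFU/mL and re-exposed to compound for 24 h at 35 °C, then fold increase in MIC was determined. Repeated for 18 passages, with norfloxacin as comparator.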

[8] = Metabolic stability in human liver microsomes assessed as intrinsic clearance preincubated for 5 mins followed by NADPH addition measured upto 45 mins by LC/MS analysis; type: ADME, Microsome; conditions: time < 50 min, read-out: CLH
In short: (§2)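 Liver microsomes at 0.75 mg/mL final protein, with test article and NADPH regeneration system (6 mM) in 100 mM phosphate buffer, pH 7.4. Preincubated 5 min at 37 °C, then started with NADPH. Quenched with acetonitrile containing internal standard at 5, 15, 30 and 45 min, centrifuged, and percent remaining measured by LC/MS. Ketanserin served as reference.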

[9] = Metabolic stability in rat liver microsomes assessed as half life preincubated for 5 mins followed by NADPH addition measured upto 45 mins by LC/MS analysis; type: ADME, Microsome; conditions: time < 50 min; in short: as §2
[10] = Metabolic stability in mouse liver microsomes assessed as half life preincubated for 5 mins followed by NADPH addition measured upto 45 mins by LC/MS analysis; type: ADME, Microsome; conditions: time < 50 min; in short: as §2
[11] = Metabolic stability in mouse liver microsomes assessed as intrinsic clearance preincubated for 5 mins followed by NADPH addition measured upto 45 mins by LC/MS analysis; type: ADME, Microsome; conditions: time < 50 min, read-out: CLH; in short: as §2
[12] = Metabolic stability in human liver microsomes assessed as half life preincubated for 5 mins followed by NADPH addition measured upto 45 mins by LC/MS analysis; type: ADME, Microsome; conditions: time < 50 min; in short: as §2
[13] = Metabolic stability in rat liver microsomes assessed as intrinsic clearance preincubated for 5 mins followed by NADPH addition measured upto 45 mins by LC/MS analysis; type: ADME, Microsome; conditions: time < 50 min, read-out: CLH; in short: as §2

Row | SMILES | MIC (Staphylococcus aureus [1]) [µg/mL] | MIC (Bacillus subtilis [2]) [µg/mL] | MIC (Staphylococcus aureus [3]) [µg/mL] | other results
1 | Cc1cccc(-c2cccc(COc3ccc(F)c(C(N)=O)c3F)c2)c1 | > 128 | 32 (≈ 90.6 µM) | > 128 | –
2 | CC(C)(C)c1ccc(-c2cccc(COc3ccc(F)c(C(N)=O)c3F)c2)cc1 | > 128 | 2 (≈ 5.06 µM) | > 128 | –
3 | NC(=O)c1c(F)ccc(OCc2cccc(-c3ccc(Cl)cc3Cl)c2)c1F | 0.25 (≈ 0.612 µM) | 0.031 (≈ 0.0759 µM) | 0.25 (≈ 0.612 µM) | –
4 | NC(=O)c1c(F)ccc(OC(CO)c2cccc(-c3ccc(C(F)(F)F)cc3)c2)c1F (stereo not given) | 4 (≈ 9.15 µM) | 0.5 (≈ 1.14 µM) | 8 (≈ 18.3 µM) | –
5 | NC(=O)c1c(F)ccc(OCc2ccccc2)c1F | 32 (≈ 122 µM) | 16 (≈ 60.8 µM) | 64 (≈ 243 µM) | –
6 | NC(=O)c1c(F)ccc(OCc2cccc(-c3ccc(C(F)(F)F)cc3Cl)c2)c1F | 0.25 (≈ 0.566 µM) | 0.031 (≈ 0.0702 µM) | 0.25 (≈ 0.566 µM) | MIC (Bacillus subtilis [4]): 0.063 µg/mL (≈ 0.143 µM); MIC (Bacillus subtilis [5]): 0.031 µg/mL (≈ 0.0702 µM); MIC (Bacillus subtilis [6]): 0.063 µg/mL (≈ 0.143 µM)
7 | NC(=O)c1c(F)ccc(OCc2cccc(-c3ccc(C(F)(F)F)c(F)c3)c2)c1F | > 128 | > 128 | > 128 | –
8 | NC(=O)c1c(F)ccc(OCc2cccc(-c3ccccc3)c2)c1F | 2 (≈ 5.89 µM) | 0.5 (≈ 1.47 µM) | 2 (≈ 5.89 µM) | –
9 | CCn1cc(C(=O)O)c(=O)c2cc(F)c(N3CCNCC3)cc21 [NORFLOXACIN] | – | – | – | fold change (FC) (Staphylococcus aureus [7]): 128
10 | NC(=O)c1c(F)ccc(OCc2cc(Cl)cc(-c3ccc(C(F)(F)F)cc3)c2)c1F | > 128 | 1 (≈ 2.26 µM) | > 128 | –
11 | NC(=O)c1c(F)ccc(OCc2cccc(-c3ccc(C(F)(F)F)cc3)c2)c1F | 1 (≈ 2.45 µM) | 0.125 (≈ 0.307 µM) | 2 (≈ 4.91 µM) | –
12 | NC(=O)c1c(F)ccc(OCc2nc3cc(Cl)cnc3s2)c1F | 1 (≈ 2.81 µM) | 0.5 (≈ 1.41 µM) | 1 (≈ 2.81 µM) | –
13 | NC(=O)c1c(F)ccc(OCc2cccc(-c3ccc(C(F)(F)F)cc3F)c2)c1F | 1 (≈ 2.35 µM) | 0.063 (≈ 0.148 µM) | 1 (≈ 2.35 µM) | –
14 | O=C(c1ccc(F)cc1)C1CCN(CCn2c(=O)[nH]c3ccccc3c2=O)CC1 [KETANSERIN] | – | – | – | CLint scaled [8]: 57.1 mL/min/kg; half-life [9]: 14.5 min; half-life [10]: 8.57 min; CLint scaled [11]: 637 mL/min/kg; half-life [12]: 30.4 min; CLint scaled [13]: 171 mL/min/kg
15 | NC(=O)c1c(F)ccc(OCc2cccc(-c3ccc(C(F)(F)F)c(Cl)c3)c2)c1F | > 128 | > 128 | > 128 | –
16 | CCc1ccc(-c2cccc(COc3ccc(F)c(C(N)=O)c3F)c2)cc1 | 0.5 (≈ 1.36 µM) | 0.125 (≈ 0.34 µM) | 0.5 (≈ 1.36 µM) | –
17 | COc1ccc(-c2cccc(COc3ccc(F)c(C(N)=O)c3F)c2)cc1 | 1 (≈ 2.71 µM) | 0.25 (≈ 0.677 µM) | 2 (≈ 5.41 µM) | –
